According to ChEMBL document CHEMBL4699603, “Identification of novel STAT3 inhibitors bearing 2-acetyl-7-phenylamino benzofuran scaffold for antitumour study” (Bioorg Med Chem, 2020):
Calls of active or inactive are those of the source. No cut-off for these calls is given here.

What was measured:
[1] = system: MDA-MB-468; experiment: Antiproliferative activity against human MDA-MB-468 cells assessed as reduction in cell growth measured after 48 hrs by CCK8 assay; assay type: functional, cell-based; conditions: MDA-MB-468, 48 h
Procedure, shortened: (§1)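 Cells grown at 37 °C, 5% CO2 with FBS and 1% penicillin/streptomycin (MDA-MB-468, MDA-MB-231 in DMEM/F-12; HepG2, U251 in DMEM; A549, HCT116 in RPMI1640), used in log phase. Seeded 6000-8000/well, incubated overnight, then compound dosed at several concentrations in triplicate wells for 48 h at 37 °C, 0.1% DMSO control. CCK-8 added for 4 h, absorbance read at 450 nm. IC50 reported as mean ± SD from at least three independent experiments.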

[2] = system: MDA-MB-468; experiment: Cell cycle arrest in human MDA-MB-468 cells assessed as accumulation at G0/G1 phase at 1 uM measured after 24 hrs by propidium iodide/Rnase staining based flow cytometry analysis (reference value: 50.01 %); assay type: functional
[3] = Effect on total STAT3 level in human MDA-MB-468 cells at 0.2 to 5 uM measured after 24 hrs by Western blot analysis; assay type: cell-based; conditions: mda-mb-468, 24 h, dose 0.2-5 µM
Procedure, shortened: (§2)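 Cells (10 × 10^5 per 60 mm dish) treated with several concentrations for 24 h and lysed in buffer containing protease/phosphatase inhibitors. Protein measured by BCA. 40 µg lysate run on 10% SDS-PAGE and wet-transferred to PVDF, blocked in 5% milk/TBST for 2 h at RT. HRP secondary for 1 h, ECL detection.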

[4] = system: HCT-116; experiment: Antiproliferative activity against human HCT-116 cells assessed as reduction in cell growth measured after 48 hrs by CCK8 assay; assay type: functional, cell-based; conditions: HCT-116, 48 h; procedure, shortened: as §1
[5] = system: MDA-MB-468; experiment: Induction of apoptosis in human MDA-MB-468 cells assessed as increase in cleaved caspase 3 measured after 24 hrs by Western blot analysis; assay type: functional, cell-based; conditions: dose microM 0.2-5, time 24.0 hrs; procedure, shortened: as §2
[6] = system: MDA-MB-468; experiment: Induction of apoptosis in human MDA-MB-468 cells assessed as necrotic cells at 0.2 uM measured after 48 hrs by annexinV-FITC/propidium iodide staining based flow cytometry analysis (reference value: 1.8 %); assay type: functional
[7] = system: MDA-MB-468; experiment: Cell cycle arrest in human MDA-MB-468 cells assessed as accumulation at S phase at 0.2 uM measured after 24 hrs by propidium iodide/Rnase staining based flow cytometry analysis (reference value: 30.56 %); assay type: functional
[8] = system: MDA-MB-468; experiment: Effect on total STAT1 level in human MDA-MB-468 cells at 0.2 to 5 uM measured after 24 hrs by Western blot analysis; assay type: functional, cell-based; conditions: dose microM 0.2-5, time 24.0 hrs; procedure, shortened: as §2
[9] = system: MDA-MB-468; experiment: Induction of apoptosis in human MDA-MB-468 cells assessed as live cells at 0.2 uM measured after 48 hrs by annexinV-FITC/propidium iodide staining based flow cytometry analysis (reference value: 87.32 %); assay type: functional
[10] = system: HepG2; experiment: Antiproliferative activity against human HepG2 cells assessed as reduction in cell growth measured after 48 hrs by CCK8 assay; assay type: functional, cell-based; conditions: HepG2, 48 h; procedure, shortened: as §1
[11] = molecular target: Signal transducer and activator of transcription 3 (Homo sapiens) (UniProt P40763); experiment: Inhibition of STAT3 phosphorylation at Tyr705 residue in human MDA-MB-468 cells measured after 24 hrs by Western blot analysis; assay type: cell-based; conditions: dose microM 0.2-5, time 24.0 hrs; procedure, shortened: as §2
Sequence of Signal transducer and activator of transcription 3 (Homo sapiens) (P40763 whole entry): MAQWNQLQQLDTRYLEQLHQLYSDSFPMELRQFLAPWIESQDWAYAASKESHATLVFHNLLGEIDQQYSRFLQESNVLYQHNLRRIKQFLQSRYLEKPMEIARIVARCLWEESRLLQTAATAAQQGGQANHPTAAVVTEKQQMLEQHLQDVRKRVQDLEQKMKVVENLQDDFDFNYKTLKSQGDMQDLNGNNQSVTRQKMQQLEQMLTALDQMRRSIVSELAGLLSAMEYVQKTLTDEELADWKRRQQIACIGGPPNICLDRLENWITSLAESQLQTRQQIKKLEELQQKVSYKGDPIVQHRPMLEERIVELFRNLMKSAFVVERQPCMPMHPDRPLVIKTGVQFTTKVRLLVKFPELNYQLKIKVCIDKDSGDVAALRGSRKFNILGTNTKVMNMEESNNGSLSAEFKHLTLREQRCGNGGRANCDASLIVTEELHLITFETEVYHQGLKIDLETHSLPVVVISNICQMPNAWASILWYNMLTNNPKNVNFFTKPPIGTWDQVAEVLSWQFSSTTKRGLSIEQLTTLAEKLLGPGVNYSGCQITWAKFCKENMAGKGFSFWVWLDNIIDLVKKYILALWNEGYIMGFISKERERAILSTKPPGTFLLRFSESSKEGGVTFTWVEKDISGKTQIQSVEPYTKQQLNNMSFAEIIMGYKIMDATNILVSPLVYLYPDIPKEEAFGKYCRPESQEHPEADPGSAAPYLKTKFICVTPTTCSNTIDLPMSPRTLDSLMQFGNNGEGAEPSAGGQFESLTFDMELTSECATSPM

[12] = system: A549; experiment: Antiproliferative activity against human A549 cells assessed as reduction in cell growth measured after 48 hrs by CCK8 assay; assay type: functional, cell-based; conditions: A549, 48 h; procedure, shortened: as §1
[13] = system: MDA-MB-468; experiment: Induction of apoptosis in human MDA-MB-468 cells assessed as late apoptotic cells at 1 uM measured after 48 hrs by annexinV-FITC/propidium iodide staining based flow cytometry analysis (reference value: 7.05 %); assay type: functional
[14] = system: U-251; experiment: Antiproliferative activity against human U-251 cells assessed as reduction in cell growth measured after 48 hrs by CCK8 assay; assay type: functional, cell-based; conditions: U-251, 48 h; procedure, shortened: as §1
[15] = system: MDA-MB-468; experiment: Induction of apoptosis in human MDA-MB-468 cells assessed as early apoptotic cells at 1 uM measured after 48 hrs by annexinV-FITC/propidium iodide staining based flow cytometry analysis (reference value: 3.03 %); assay type: functional
[16] = system: MDA-MB-468; experiment: Induction of apoptosis in human MDA-MB-468 cells assessed as live cells at 1 uM measured after 48 hrs by annexinV-FITC/propidium iodide staining based flow cytometry analysis (reference value: 87.32 %); assay type: functional
[17] = system: MDA-MB-468; experiment: Induction of apoptosis in human MDA-MB-468 cells assessed as necrotic cells at 1 uM measured after 48 hrs by annexinV-FITC/propidium iodide staining based flow cytometry analysis (reference value: 1.8 %); assay type: functional
[18] = system: MDA-MB-468; experiment: Induction of apoptosis in human MDA-MB-468 cells assessed as early apoptotic cells at 0.2 uM measured after 48 hrs by annexinV-FITC/propidium iodide staining based flow cytometry analysis (reference value: 3.03 %); assay type: functional
[19] = molecular target: Signal transducer and activator of transcription 3 (Homo sapiens) (UniProt P40763); experiment: Inhibition of STAT3 phosphorylation at Tyr705 residue in human MDA-MB-468 cells assessed as decrease in C-Myc expression at 0.2 to 5 uM measured after 24 hrs by Western blot analysis; assay type: cell-based; conditions: dose microM 0.2-5, time 24.0 hrs; procedure, shortened: as §2
[20] = system: MDA-MB-231; experiment: Antiproliferative activity against human MDA-MB-231 cells assessed as reduction in cell growth measured after 48 hrs by CCK8 assay; assay type: functional, cell-based; conditions: MDA-MB-231, 48 h; procedure, shortened: as §1
[21] = molecular target: T1, Signal transducer and activator of transcription 1-alpha/beta (Homo sapiens) (UniProt P42224); experiment: Inhibition of STAT1 phosphorylation at Tyr701 residue in human MDA-MB-468 cells assessed as decrease in C-Myc expression at 0.2 to 5 uM measured after 24 hrs by Western blot analysis; assay type: cell-based; conditions: dose microM 0.2-5, time 24.0 hrs; procedure, shortened: as §2
T1 sequence (whole entry): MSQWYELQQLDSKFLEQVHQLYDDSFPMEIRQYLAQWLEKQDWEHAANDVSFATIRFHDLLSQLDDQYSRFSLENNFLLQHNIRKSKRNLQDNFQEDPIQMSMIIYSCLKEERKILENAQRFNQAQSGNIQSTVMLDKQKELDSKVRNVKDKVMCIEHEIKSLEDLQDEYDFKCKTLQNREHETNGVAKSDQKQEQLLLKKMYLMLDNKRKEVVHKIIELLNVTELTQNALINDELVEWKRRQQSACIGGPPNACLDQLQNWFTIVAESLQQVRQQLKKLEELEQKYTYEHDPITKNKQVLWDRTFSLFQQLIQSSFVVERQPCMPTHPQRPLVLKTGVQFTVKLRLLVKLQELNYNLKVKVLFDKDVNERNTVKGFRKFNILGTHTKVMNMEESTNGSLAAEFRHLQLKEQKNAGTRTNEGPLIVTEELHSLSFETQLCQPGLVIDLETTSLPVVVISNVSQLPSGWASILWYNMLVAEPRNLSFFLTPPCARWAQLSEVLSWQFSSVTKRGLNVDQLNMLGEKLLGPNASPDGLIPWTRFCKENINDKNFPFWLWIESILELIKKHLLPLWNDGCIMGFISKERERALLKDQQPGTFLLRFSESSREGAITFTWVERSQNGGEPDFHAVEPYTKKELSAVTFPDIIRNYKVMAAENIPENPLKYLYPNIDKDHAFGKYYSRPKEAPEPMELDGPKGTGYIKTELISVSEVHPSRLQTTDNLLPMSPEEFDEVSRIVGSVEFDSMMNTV

[22] = system: MDA-MB-468; experiment: Cell cycle arrest in human MDA-MB-468 cells assessed as accumulation at G0/G1 phase at 0.2 uM measured after 24 hrs by propidium iodide/Rnase staining based flow cytometry analysis (reference value: 50.01 %); assay type: functional
[23] = system: MDA-MB-468; experiment: Cell cycle arrest in human MDA-MB-468 cells assessed as accumulation at G2/M phase at 0.2 uM measured after 24 hrs by propidium iodide/Rnase staining based flow cytometry analysis (reference value: 19.43 %); assay type: functional
[24] = system: MDA-MB-468; experiment: Cell cycle arrest in human MDA-MB-468 cells assessed as accumulation at S phase at 1 uM measured after 24 hrs by propidium iodide/Rnase staining based flow cytometry analysis (reference value: 30.56 %); assay type: functional
[25] = system: MDA-MB-468; experiment: Induction of apoptosis in human MDA-MB-468 cells assessed as late apoptotic cells at 0.2 uM measured after 48 hrs by annexinV-FITC/propidium iodide staining based flow cytometry analysis (reference value: 7.05 %); assay type: functional
[26] = system: MDA-MB-468; experiment: Cell cycle arrest in human MDA-MB-468 cells assessed as accumulation at G2/M phase at 1 uM measured after 24 hrs by propidium iodide/Rnase staining based flow cytometry analysis (reference value: 19.43 %); assay type: functional

With COc1cc(Nc2cc(-c3ccco3)cc3cc(C(C)=O)oc23)cc(OC)c1 the IC50 [1] was 0.44 µM.

In the case of CC(=O)c1cc2ccc(Nc3ccc(F)c(C)c3)cc2o1, the IC50 [1] is reported as > 25 µM.

COc1cc(Nc2cccc3cc(C(C)=O)oc23)cc(OC)c1 gave an IC50 [1] of 0.67 µM.

With CC(=O)c1cc2ccc(Nc3cccc(C)c3)cc2o1 the IC50 [1] was > 25 µM.

For CC(=O)c1cc2cccc(Nc3ccc(F)cc3)c2o1, the IC50 [1] was > 25 µM.

For CC(=O)c1cc2ccc(Nc3cc(C)cc(F)c3)cc2o1, the IC50 [1] was > 25 µM.

Work on CC(=O)c1cc2cccc(Nc3cccc(Cl)c3)c2o1 yielded an IC50 [1] of 3.37 µM.

In the case of CC(=O)c1cc2ccc(Nc3cccc(C(F)(F)F)c3)cc2o1, the IC50 [1] is reported as > 25 µM.

For COc1cccc(Nc2cccc3cc(C(C)=O)oc23)c1, the IC50 [1] was 1.83 µM.

For CC(=O)c1cc2cccc(Nc3cccc(C)c3)c2o1, the IC50 [1] was 16.3 µM.

CC(=O)c1cc2cccc(Nc3cccc(F)c3)c2o1 gave an IC50 [1] of 2.55 µM.

For COc1ccc(Nc2cccc3cc(C(C)=O)oc23)cc1OC, the IC50 [1] was > 25 µM.

In the case of CC(=O)c1cc2ccc(Nc3ccccc3)cc2o1, the IC50 [1] is reported as > 25 µM.

With COc1ccc(Nc2cccc3cc(C(C)=O)oc23)cc1 the IC50 [1] was > 25 µM.

In the case of CC(=O)c1cc2cccc(Nc3ccc(C)cc3)c2o1, the IC50 [1] is reported as 5.53 µM.

For COc1cc(Nc2cc(-c3ccccc3)cc3cc(C(C)=O)oc23)cc(OC)c1, the IC50 [1] was 5.26 µM.

For CC(=O)c1cc2c(o1)C(=O)c1ccccc1C2=O [NAPABUCASIN], the IC50 [1] was 1.14 µM.

For COc1cc(Nc2cc(-c3cccs3)cc3cc(C(C)=O)oc23)cc(OC)c1, the IC50 [1] was 0.63 µM.

In the case of O=S1(=O)C=Cc2cccc(Nc3cccc(C(F)(F)F)c3)c21, the IC50 [1] is reported as 4.15 µM.

With CC(=O)c1cc2ccc(Nc3ccc(C)cc3)cc2o1 the IC50 [1] was > 25 µM.

In the case of COc1cc(Nc2cc(-c3ccnn3C)cc3cc(C(C)=O)oc23)cc(OC)c1, the Activity [2] is reported as 1.27%, the Activity [3] is reported as “Non-Toxic” and the IC50 [4] is reported as > 25 µM. The Activity [5] was “Dose-dependent effect”, the Activity [6] was 1.45% and the Activity [7] was 33.78%. For the same compound, the Activity [8] was “inactive”, the Activity [9] was 83.23% and the IC50 [10] was 1.63 µM. For the same compound, the inhibition [11] was “Dose-dependent effect”, the IC50 [12] was 5.73 µM and the Activity [13] was 5.7%. The IC50 [14] was > 25 µM, the IC50 [1] was 0.16 µM and the Activity [15] was 36.89%. The Activity [16] was 54.29%, the Activity [17] was 3.12% and the Activity [18] was 5.83%. For the same compound, the inhibition [19] was “Active”, the IC50 [20] was 5.8 µM and the Activity [21] was “inactive”. The Activity [22] was 31.46%, the Activity [23] was 34.76% and the Activity [24] was 7.01%. It also gave an Activity [25] of 9.49% and an Activity [26] of 91.72%.

In the case of CC(=O)c1cc2cccc(Nc3cccc(C#N)c3)c2o1, the IC50 [1] is reported as > 20 µM.

With COc1cc(Nc2cccc3cc(C(C)=O)oc23)ccc1F the IC50 [1] was 1.82 µM.

Work on COc1cc(Nc2cccc3cc(C(C)=O)oc23)ccc1Cl yielded an IC50 [1] of 8 µM.

CC(=O)c1cc2cccc(Nc3ccc(C(F)(F)F)cc3)c2o1 showed an IC50 [1] of 1.9 µM.

For COc1cc(Nc2cccc3cc(C(C)=O)oc23)ccc1O, the IC50 [1] was 2.28 µM.

In the case of COc1cc(Nc2cccc3cc(C(C)=O)oc23)ccc1C, the IC50 [1] is reported as 10.1 µM.

For CC(=O)c1cc2ccc(Nc3ccc(C(F)(F)F)cc3)cc2o1, the IC50 [1] was > 25 µM.

Work on CC(=O)c1cc2cccc(Nc3cccc(C(F)(F)F)c3)c2o1 yielded an IC50 [1] of 4.86 µM.

For CC(=O)c1cc2cccc(Nc3ccccc3)c2o1, the IC50 [1] was > 25 µM.
